Experimental data from ChEMBL document CHEMBL3351385, “Synthesis and preliminary mechanistic evaluation of 5-(p-tolyl)-1-(quinolin-2-yl)pyrazole-3-carboxylic acid amides with potent antiproliferative activity on human cancer cell lines” (Eur J Med Chem, 2014).
The source made the active and inactive calls. The rule behind the calls is not given here.

Experiments:
[1] = target: Aurora kinase A (Homo sapiens) (UniProt O14965); experiment: Inhibition of Aurora A (unknown origin) assessed as remaining enzyme activity at 10 uM by radioactive [33P]-ATP filter binding assay
Outline: (§1)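 A single 10 µM concentration was tested across a 140-kinase panel. Activity was measured by a radioactive 33P-ATP filter-binding assay run at the International Center for Kinase Profiling, University of Dundee.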

[2] = target: CDK2/Cyclin A2 (Homo sapiens) (UniProt P24941+P20248); experiment: Inhibition of CDK2/Cyclin A (unknown origin) assessed as remaining enzyme activity at 10 uM by radioactive [33P]-ATP filter binding assay; assay type: protein-complex assay; outline: as §1
Huh-7 = experiment: Induction of cell death in human HuH7 cells assessed as nuclear condensation at cytotoxic IC50 level after 72 hrs by Hoechst 33258 staining based […]; assay type: functional
Outline: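 Cells were washed in cold PBS, fixed 10 min in cold methanol and stained with Hoechst 33258 at 3 µg/mL for 5 min in the dark. Nuclear condensation and fragmentation were examined by fluorescence microscopy at 40×.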

[3] = target: Eukaryotic translation initiation factor 2-alpha kinase 3 (Homo sapiens) (UniProt Q9NZJ5); experiment: Inhibition of EIF2AK3 (unknown origin) assessed as remaining enzyme activity at 10 uM by radioactive [33P]-ATP filter binding assay; outline: as §1
[4] = target: Glycogen synthase kinase-3 beta (Homo sapiens) (UniProt P49841); experiment: Inhibition of GSK3beta (unknown origin) assessed as remaining enzyme activity at 10 uM by radioactive [33P]-ATP filter binding assay
[5] = target: Dual specificity tyrosine-phosphorylation-regulated kinase 3 (Homo sapiens) (UniProt O43781); experiment: Inhibition of DYRK3 (unknown origin) assessed as remaining enzyme activity at 10 uM by radioactive [33P]-ATP filter binding assay; outline: as §1
[6] = target: Serine/threonine-protein kinase BRSK2 (Homo sapiens) (UniProt Q8IWQ3); experiment: Inhibition of BRSK2 (unknown origin) assessed as remaining enzyme activity at 10 uM by radioactive [33P]-ATP filter binding assay; outline: as §1
[7] = Induction of cell cycle arrest in human Mahlavu cells assessed as accumulation at G0/G1 phase at cytotoxic IC50 level after 48 hrs by propidium iodide staining based FACS method; assay type: functional
[8] = target: Aurora kinase B (Homo sapiens) (UniProt Q96GD4); experiment: Inhibition of Aurora B (unknown origin) assessed as remaining enzyme activity at 10 uM by radioactive [33P]-ATP filter binding assay; outline: as §1
[9] = target: Protein-tyrosine kinase 6 (Homo sapiens) (UniProt Q13882); experiment: Inhibition of BRK (unknown origin) assessed as remaining enzyme activity at 10 uM by radioactive [33P]-ATP filter binding assay; outline: as §1
[10] = target: Serine/threonine-protein kinase Nek6 (Homo sapiens) (UniProt Q9HC98); experiment: Inhibition of NEK6 (unknown origin) assessed as remaining enzyme activity at 10 uM by radioactive [33P]-ATP filter binding assay
[11] = target: MAP kinase-interacting serine/threonine-protein kinase 1 (Homo sapiens) (UniProt Q9BUB5); experiment: Inhibition of MNK1 (unknown origin) assessed as remaining enzyme activity at 10 uM by radioactive [33P]-ATP filter binding assay
[12] = target: Dual specificity mitogen-activated protein kinase kinase 6 (Homo sapiens) (UniProt P52564); experiment: Inhibition of MKK6 (unknown origin) assessed as remaining enzyme activity at 10 uM by radioactive [33P]-ATP filter binding assay
[13] = target: Serine/threonine-protein kinase pim-3 (Homo sapiens) (UniProt Q86V86); experiment: Inhibition of PIM3 (unknown origin) assessed as remaining enzyme activity at 10 uM by radioactive [33P]-ATP filter binding assay
[14] = target: Tyrosine-protein kinase SYK (Homo sapiens) (UniProt P43405); experiment: Inhibition of SYK (unknown origin) assessed as remaining enzyme activity at 10 uM by radioactive [33P]-ATP filter binding assay
[15] = target: Serine/threonine-protein kinase MARK1 (Homo sapiens) (UniProt Q9P0L2); experiment: Inhibition of MARK1 (unknown origin) assessed as remaining enzyme activity at 10 uM by radioactive [33P]-ATP filter binding assay
[16] = target: Homeodomain-interacting protein kinase 1 (Homo sapiens) (UniProt Q86Z02); experiment: Inhibition of HIPK1 (unknown origin) assessed as remaining enzyme activity at 10 uM by radioactive [33P]-ATP filter binding assay
[17] = Induction of cell cycle arrest in human HuH7 cells assessed as accumulation at G0/G1 phase at cytotoxic IC50 level after 48 hrs by propidium iodide staining based FACS method; assay type: functional, Huh-7
Outline: (§2)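 Huh7 cells were seeded at 150,000–300,000 per 100-mm dish and left 24 h. […] Cells were stained with a propidium iodide-containing cell cycle reagent, and subG1, G0/G1, S and G2/M fractions were scored by flow cytometry.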

[18] = target: Mitogen-activated protein kinase 7 (Homo sapiens) (UniProt Q13164); experiment: Inhibition of ERK5 (unknown origin) assessed as remaining enzyme activity at 10 uM by radioactive [33P]-ATP filter binding assay; outline: as §1
[19] = target: Casein kinase II (Homo sapiens) (UniProt P67870+P68400+P19784); experiment: Inhibition of CK2 (unknown origin) assessed as remaining enzyme activity at 10 uM by radioactive [33P]-ATP filter binding assay; assay type: protein-complex assay; outline: as §1
[20] = target: MAP/microtubule affinity-regulating kinase 4 (Homo sapiens) (UniProt Q96L34); experiment: Inhibition of MARK4 (unknown origin) assessed as remaining enzyme activity at 10 uM by radioactive [33P]-ATP filter binding assay
[21] = target: Interleukin-1 receptor-associated kinase 1 (Homo sapiens) (UniProt P51617); experiment: Inhibition of IRAK1 (unknown origin) assessed as remaining enzyme activity at 10 uM by radioactive [33P]-ATP filter binding assay
[22] = target: Tyrosine-protein kinase BTK (Homo sapiens) (UniProt Q06187); experiment: Inhibition of BTK (unknown origin) assessed as remaining enzyme activity at 10 uM by radioactive [33P]-ATP filter binding assay; outline: as §1
[23] = target: Serine/threonine-protein kinase PAK 5 (Homo sapiens) (UniProt Q9P286); experiment: Inhibition of PAK5 (unknown origin) assessed as remaining enzyme activity at 10 uM by radioactive [33P]-ATP filter binding assay
[24] = target: MAP/microtubule affinity-regulating kinase 3 (Homo sapiens) (UniProt P27448); experiment: Inhibition of MARK3 (unknown origin) assessed as remaining enzyme activity at 10 uM by radioactive [33P]-ATP filter binding assay
[25] = target: MAP kinase-interacting serine/threonine-protein kinase 2 (Homo sapiens) (UniProt Q9HBH9); experiment: Inhibition of MNK2 (unknown origin) assessed as remaining enzyme activity at 10 uM by radioactive [33P]-ATP filter binding assay
[26] = target: Serine/threonine-protein kinase 16 (Homo sapiens) (UniProt O75716); experiment: Inhibition of MPSK1 (unknown origin) assessed as remaining enzyme activity at 10 uM by radioactive [33P]-ATP filter binding assay
[27] = Induction of cell cycle arrest in human HuH7 cells assessed as accumulation at G2/M phase at cytotoxic IC50 level after 48 hrs by propidium iodide staining based FACS method; assay type: functional, Huh-7; outline: as §2

Chain of Mitogen-activated protein kinase 7 (Homo sapiens) (Q13164 2-816 limits assumed): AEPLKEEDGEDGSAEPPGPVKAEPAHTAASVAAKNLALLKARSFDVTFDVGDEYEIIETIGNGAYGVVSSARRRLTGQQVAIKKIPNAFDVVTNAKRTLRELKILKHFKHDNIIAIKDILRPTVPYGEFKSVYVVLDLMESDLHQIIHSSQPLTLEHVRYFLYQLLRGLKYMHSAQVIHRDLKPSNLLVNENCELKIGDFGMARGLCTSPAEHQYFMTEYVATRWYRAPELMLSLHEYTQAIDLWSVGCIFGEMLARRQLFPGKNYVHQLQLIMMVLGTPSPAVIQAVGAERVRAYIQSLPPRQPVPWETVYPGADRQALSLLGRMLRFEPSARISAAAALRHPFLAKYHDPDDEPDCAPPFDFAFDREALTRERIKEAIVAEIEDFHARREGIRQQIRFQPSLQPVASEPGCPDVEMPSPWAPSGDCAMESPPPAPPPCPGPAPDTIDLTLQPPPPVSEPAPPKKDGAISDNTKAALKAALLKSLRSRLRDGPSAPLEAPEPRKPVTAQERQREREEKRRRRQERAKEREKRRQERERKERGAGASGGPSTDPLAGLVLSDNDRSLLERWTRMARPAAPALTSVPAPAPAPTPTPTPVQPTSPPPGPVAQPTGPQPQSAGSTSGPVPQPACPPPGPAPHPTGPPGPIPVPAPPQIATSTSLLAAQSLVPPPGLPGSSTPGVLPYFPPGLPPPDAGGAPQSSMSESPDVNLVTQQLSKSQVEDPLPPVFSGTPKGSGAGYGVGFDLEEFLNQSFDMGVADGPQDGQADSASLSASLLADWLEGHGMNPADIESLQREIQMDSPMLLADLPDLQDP
Chain of Interleukin-1 receptor-associated kinase 1 (Homo sapiens) (P51617 whole entry, looked up): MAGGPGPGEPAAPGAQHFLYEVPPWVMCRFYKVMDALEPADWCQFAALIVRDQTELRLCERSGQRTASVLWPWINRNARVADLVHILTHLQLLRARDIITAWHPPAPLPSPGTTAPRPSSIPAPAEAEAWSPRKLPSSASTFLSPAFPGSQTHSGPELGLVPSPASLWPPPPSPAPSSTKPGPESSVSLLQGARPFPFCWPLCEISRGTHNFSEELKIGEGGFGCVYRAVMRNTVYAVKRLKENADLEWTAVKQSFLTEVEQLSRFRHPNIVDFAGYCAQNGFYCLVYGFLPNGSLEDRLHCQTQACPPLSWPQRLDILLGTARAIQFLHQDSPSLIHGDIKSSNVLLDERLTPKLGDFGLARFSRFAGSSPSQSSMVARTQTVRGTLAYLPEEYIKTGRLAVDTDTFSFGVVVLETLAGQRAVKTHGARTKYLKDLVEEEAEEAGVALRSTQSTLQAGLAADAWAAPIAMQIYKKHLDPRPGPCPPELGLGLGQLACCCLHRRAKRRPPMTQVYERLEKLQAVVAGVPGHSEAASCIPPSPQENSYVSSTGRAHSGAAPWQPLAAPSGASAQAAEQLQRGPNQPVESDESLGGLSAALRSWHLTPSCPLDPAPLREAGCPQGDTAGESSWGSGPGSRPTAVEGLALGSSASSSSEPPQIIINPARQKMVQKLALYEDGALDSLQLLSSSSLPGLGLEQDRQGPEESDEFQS
Chain of Serine/threonine-protein kinase BRSK2 (Homo sapiens) (Q8IWQ3 whole entry): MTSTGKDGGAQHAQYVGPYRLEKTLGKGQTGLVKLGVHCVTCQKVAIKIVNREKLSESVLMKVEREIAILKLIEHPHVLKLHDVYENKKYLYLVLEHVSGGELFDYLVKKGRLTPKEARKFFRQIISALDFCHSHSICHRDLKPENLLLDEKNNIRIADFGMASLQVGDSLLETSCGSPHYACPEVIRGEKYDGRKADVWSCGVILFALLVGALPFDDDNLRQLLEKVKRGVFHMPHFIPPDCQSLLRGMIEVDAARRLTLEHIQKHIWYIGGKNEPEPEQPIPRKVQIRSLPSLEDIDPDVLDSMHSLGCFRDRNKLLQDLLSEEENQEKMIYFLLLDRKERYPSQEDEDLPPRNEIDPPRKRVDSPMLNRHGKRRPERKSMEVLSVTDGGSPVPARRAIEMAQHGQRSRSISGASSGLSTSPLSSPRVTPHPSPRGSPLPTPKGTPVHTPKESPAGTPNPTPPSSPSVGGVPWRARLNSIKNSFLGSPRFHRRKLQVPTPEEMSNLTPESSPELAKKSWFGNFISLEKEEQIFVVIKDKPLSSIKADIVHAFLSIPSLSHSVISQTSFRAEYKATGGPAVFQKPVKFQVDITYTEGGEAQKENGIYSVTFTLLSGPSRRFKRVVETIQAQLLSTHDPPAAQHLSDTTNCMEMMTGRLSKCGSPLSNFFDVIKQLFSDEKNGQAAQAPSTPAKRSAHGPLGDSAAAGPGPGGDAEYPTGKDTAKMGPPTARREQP
Chain of Eukaryotic translation initiation factor 2-alpha kinase 3 (Homo sapiens) (Q9NZJ5 whole entry): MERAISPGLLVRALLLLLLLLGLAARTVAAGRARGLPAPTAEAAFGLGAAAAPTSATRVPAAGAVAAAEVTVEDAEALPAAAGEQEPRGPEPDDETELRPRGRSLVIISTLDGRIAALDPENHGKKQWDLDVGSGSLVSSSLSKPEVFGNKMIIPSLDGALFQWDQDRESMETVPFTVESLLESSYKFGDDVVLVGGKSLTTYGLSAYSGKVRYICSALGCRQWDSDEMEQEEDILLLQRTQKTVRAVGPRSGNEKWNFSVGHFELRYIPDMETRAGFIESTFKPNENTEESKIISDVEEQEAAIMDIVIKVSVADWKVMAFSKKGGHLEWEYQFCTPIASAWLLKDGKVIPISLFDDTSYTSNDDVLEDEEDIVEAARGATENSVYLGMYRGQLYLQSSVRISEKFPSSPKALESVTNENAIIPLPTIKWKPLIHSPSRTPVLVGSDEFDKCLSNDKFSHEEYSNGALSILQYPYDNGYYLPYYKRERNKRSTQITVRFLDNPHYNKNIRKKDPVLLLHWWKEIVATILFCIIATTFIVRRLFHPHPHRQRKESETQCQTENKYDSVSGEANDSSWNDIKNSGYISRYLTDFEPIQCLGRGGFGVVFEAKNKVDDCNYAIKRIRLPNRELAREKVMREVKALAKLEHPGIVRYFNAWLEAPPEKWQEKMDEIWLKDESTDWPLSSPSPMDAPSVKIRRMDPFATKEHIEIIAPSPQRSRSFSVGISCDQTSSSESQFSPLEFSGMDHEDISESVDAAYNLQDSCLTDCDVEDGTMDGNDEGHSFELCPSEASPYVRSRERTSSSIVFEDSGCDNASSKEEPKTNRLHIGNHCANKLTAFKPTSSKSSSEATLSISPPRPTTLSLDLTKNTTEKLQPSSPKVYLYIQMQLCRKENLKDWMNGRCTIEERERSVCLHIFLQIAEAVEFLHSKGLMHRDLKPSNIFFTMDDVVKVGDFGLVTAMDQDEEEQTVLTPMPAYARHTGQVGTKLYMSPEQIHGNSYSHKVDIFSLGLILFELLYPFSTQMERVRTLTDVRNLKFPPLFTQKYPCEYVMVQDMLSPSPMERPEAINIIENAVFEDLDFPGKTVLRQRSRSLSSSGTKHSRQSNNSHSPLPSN
Chain of Protein-tyrosine kinase 6 (Homo sapiens) (Q13882 whole entry, looked up): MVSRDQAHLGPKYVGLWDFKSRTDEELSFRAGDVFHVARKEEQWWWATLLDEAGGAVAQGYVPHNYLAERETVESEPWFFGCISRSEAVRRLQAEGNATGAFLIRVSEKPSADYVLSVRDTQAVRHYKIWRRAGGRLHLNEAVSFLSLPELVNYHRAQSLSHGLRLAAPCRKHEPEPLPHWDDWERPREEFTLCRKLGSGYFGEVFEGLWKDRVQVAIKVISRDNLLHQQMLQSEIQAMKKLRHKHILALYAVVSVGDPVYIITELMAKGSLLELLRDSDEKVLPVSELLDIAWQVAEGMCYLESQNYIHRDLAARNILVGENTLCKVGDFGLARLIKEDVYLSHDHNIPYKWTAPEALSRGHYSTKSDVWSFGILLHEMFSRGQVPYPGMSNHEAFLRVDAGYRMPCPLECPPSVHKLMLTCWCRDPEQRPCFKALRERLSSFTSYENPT
Chain of Dual specificity mitogen-activated protein kinase kinase 6 (Homo sapiens) (P52564 whole entry): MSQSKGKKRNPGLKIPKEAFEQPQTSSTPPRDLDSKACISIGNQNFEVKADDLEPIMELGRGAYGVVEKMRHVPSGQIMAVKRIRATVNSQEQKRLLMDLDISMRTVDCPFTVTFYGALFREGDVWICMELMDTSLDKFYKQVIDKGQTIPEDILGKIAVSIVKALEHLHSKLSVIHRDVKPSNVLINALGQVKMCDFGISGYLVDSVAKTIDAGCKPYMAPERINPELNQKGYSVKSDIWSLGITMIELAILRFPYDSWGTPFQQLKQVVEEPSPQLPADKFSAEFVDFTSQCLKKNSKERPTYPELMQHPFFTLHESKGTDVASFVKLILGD
Chain of Serine/threonine-protein kinase 16 (Homo sapiens) (O75716 whole entry): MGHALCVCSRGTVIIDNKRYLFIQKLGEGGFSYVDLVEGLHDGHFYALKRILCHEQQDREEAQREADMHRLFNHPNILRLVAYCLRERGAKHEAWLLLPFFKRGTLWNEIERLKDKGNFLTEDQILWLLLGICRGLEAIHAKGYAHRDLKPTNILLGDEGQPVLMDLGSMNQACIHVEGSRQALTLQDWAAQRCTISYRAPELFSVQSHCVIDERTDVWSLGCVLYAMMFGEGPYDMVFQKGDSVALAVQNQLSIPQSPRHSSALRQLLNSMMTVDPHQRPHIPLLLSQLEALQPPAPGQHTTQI

- Activity [1]: 120%
- Activity [2]: 102%
- Activity [3]: 96%
- Activity [4]: 103%
- Activity [5]: 86%
- Activity [6]: 102%
- Activity [8]: 104%
- Activity [9]: 109%
- Activity [10]: 116%
- Activity [11]: 104%
- Activity [12]: 99%
- Activity [13]: 113%
- Activity [14]: 97%
- Activity [15]: 99%
- Activity [16]: 98%
- Activity [18]: 74%
- Activity [19]: 85%
- Activity [20]: 76%
- Activity [21]: 109%
- Activity [22]: 92%
- Activity [23]: 97%
- Activity [24]: 103%
- Activity [25]: 109%
- Activity [26]: 113%
SMILES: Cc1ccc(-c2cc(C(=O)Nc3ccnc(Cl)c3)nn2-c2ccc3ccccc3n2)cc1
- Activity (Huh-7): Active
- Activity [7]: 58.7%
- Activity [17]: 40.1%
- Activity [27]: 27.8%
